Laboratory results published in ChEMBL document CHEMBL1143707, “7-Arylpiperazinylalkyl and 7-tetrahydroisoquinolinylalkyl derivatives of 8-alkoxy-purine-2,6-dione and some of their purine-2,6,8-trione analogs as 5-HT(1A), 5-HT(2A), and 5-HT(7) serotonin receptor ligands” (Bioorg Med Chem, 2007).
pKi: −log10 of the molar value. Each block holds one compound with its values, some of them ahead of it.

Assays:
[1] = biological target: T1, 5-hydroxytryptamine receptor 1A (Rattus norvegicus, UniProt P19327); test: Displacement of [3H]8-OH-DPAT from rat brain 5HT1A receptor
T1 sequence (P19327 whole entry): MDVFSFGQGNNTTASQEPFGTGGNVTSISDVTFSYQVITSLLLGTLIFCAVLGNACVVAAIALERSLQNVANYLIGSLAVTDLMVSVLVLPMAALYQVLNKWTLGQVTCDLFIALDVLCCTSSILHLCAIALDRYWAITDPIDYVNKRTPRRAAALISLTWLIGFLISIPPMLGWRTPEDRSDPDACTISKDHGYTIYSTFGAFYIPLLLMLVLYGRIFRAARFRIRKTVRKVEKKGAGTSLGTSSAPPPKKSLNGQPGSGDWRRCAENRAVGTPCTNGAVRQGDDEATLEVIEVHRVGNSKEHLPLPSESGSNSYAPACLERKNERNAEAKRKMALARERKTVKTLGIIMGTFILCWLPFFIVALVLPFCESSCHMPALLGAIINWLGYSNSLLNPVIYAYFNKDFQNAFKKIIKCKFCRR
Summary of the method: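 Rat hippocampal membranes; 1 nM [3H]-8-OH-DPAT; nonspecific binding with 10 μM 5-HT; 8–10 competitor concentrations in triplicate, ≥3 experiments; GF/B filtration, ice-cold buffer washes, scintillation counting; Ki by nonlinear regression with Cheng–Prusoff.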

[2] = biological target: 5-hydroxytryptamine receptor 2A (Rattus norvegicus, UniProt P14842); test: Displacement of [3H]ketanserin from rat brain 5HT2A receptor
Summary of the method: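 Rat brain membranes; 0.6 nM [3H]-ketanserin; nonspecific binding with 1 μM methysergide; 8–10 competitor concentrations in triplicate, ≥3 experiments; GF/B filtration, scintillation counting; Ki via Cheng–Prusoff.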

[3] = biological target: 5-hydroxytryptamine receptor 7 (Rattus norvegicus, UniProt P32305); test: Displacement of [3H]5CT from 5HT7 receptor in Wistar rat hyphalamic membrane; type: cell membranes
Mus musculus [4] = test: Antidepressant activity in Swiss Albino mouse assessed as immobility time during final 4 mins of 6 mins session at 10 mg/kg, ip administered 30 mins before the test in forced-swimming test; type: functional; settings: route intraperitoneal
Summary of the method: (§1)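 Male Albino Swiss mice (24-28 g), ip in 1% aqueous Tween 80 suspension (10 mL/kg), 30 min pretest; single glass cylinder (25 cm high, 10 cm diameter), 6 cm water at 23–25 °C for 6 min; immobility (floating, minimal head-keeping movements) timed over final 4 min; n = 9-10/group; mean ± SEM.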

Mus musculus [5] = test: Antidepressant activity in Swiss Albino mouse assessed as immobility time during final 4 mins of 6 mins session at 20 mg/kg, ip administered 30 mins before the test in forced-swimming test; type: functional; settings: route intraperitoneal; summary of the method: as §1
Mus musculus [6] = test: Antidepressant activity in Swiss Albino mouse assessed as immobility time during final 4 mins of 6 mins session at 30 mg/kg, ip administered 30 mins before the test in forced-swimming test; type: functional; settings: route intraperitoneal
Mus musculus [7] = test: Locomotor activity in Swiss Albino mouse assessed as number of crossings in 6 mins at 10 mg/kg, ip administered 30 mins before the test; type: functional; settings: route intraperitoneal
Summary of the method: (§2)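 Male Albino Swiss mice dosed ip 30 min before test (compound in 1% Tween 80; imipramine in distilled water); individual cages with IR beam sensors, consecutive beam breaks scored as ambulatory counts during first 6 min and over a 30-min session; n = 10/group; mean ± SEM.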

Mus musculus [8] = test: Locomotor activity in Swiss Albino mouse assessed as number of crossings in 6 mins at 20 mg/kg, ip administered 30 mins before the test; type: functional; settings: route intraperitoneal; summary of the method: as §2
Mus musculus [9] = test: Locomotor activity in Swiss Albino mouse assessed as number of crossings in 6 mins at 30 mg/kg, ip administered 30 mins before the test; type: functional; settings: route intraperitoneal; summary of the method: as §2
Mus musculus [10] = test: Locomotor activity in Swiss Albino mouse assessed as number of crossings in 30 mins at 10 mg/kg, ip administered 30 mins before the test; type: functional; settings: route intraperitoneal; summary of the method: as §2
Mus musculus [11] = test: Locomotor activity in Swiss Albino mouse assessed as number of crossings in 30 mins at 30 mg/kg, ip administered 30 mins before the test; type: functional; settings: route intraperitoneal; summary of the method: as §2
Mus musculus [12] = test: Effect on compound induced hypothermia in Swiss Albino mouse at 2.5 mg/kg, ip in presence of 0.1 mg/kg WAY 100635 after 60 mins relative to control; type: functional
Summary of the method: (§3)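 Male Albino Swiss mice; WAY 100635 0.1 mg/kg sc (in distilled water) 15 min before ip compound (1% Tween 80); rectal temperature at 30 and 60 min after compound; Δt from basal; n = 8/group; mean ± SEM.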

Mus musculus [13] = test: Anxiolytic activity in Swiss Albino mouse assessed as number of punished crossings for 60 secs at 2.5 mg/kg, ip administered 30 mins before the test in four-plate test; type: functional; settings: route intraperitoneal
Summary of the method: (§4)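 Male Albino Swiss mice (24-28 g), ip in 1% Tween 80 (10 mL/kg) 30 min before test; box with four metal floor plates, 120 V for 0.5 s on each plate-to-plate crossing after 15 s free exploration, 3 s shock-free if running continues; punished crossings counted over 60 s; n = 9-10/group; mean ± SEM.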

Mus musculus [14] = test: Anxiolytic activity in Swiss Albino mouse assessed as number of punished crossings for 60 secs at 5 mg/kg, ip administered 30 mins before the test in four-plate test; type: functional; settings: route intraperitoneal; summary of the method: as §4
Mus musculus [15] = test: Anxiolytic activity in Swiss Albino mouse assessed as number of punished crossings for 60 secs at 10 mg/kg, ip administered 30 mins before the test in four-plate test; type: functional; settings: route intraperitoneal; summary of the method: as §4
Mus musculus [16] = test: Decrease in body temperature in Swiss Albino mouse at 2.5 mg/kg, ip administered 30 mins before the test measured after 30 mins relative to control; type: functional; settings: route intraperitoneal
Summary of the method: (§5)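 Male Albino Swiss mice (24-28 g) given compound ip in 1% aqueous Tween 80 (10 mL/kg); rectal temperature read at 30, 60, 90 and 120 min post-dose; Δt versus basal temperature taken at start (initial ~36.0 °C); n = 8/group; mean ± SEM.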

Mus musculus [17] = test: Decrease in body temperature in Swiss Albino mouse at 2.5 mg/kg, ip administered 30 mins before the test measured after 60 mins relative to control; type: functional; settings: route intraperitoneal; summary of the method: as §5
Mus musculus [18] = test: Decrease in body temperature in Swiss Albino mouse at 2.5 mg/kg, ip administered 30 mins before the test measured after 90 mins relative to control; type: functional; settings: route intraperitoneal; summary of the method: as §5
Mus musculus [19] = test: Decrease in body temperature in Swiss Albino mouse at 2.5 mg/kg, ip administered 30 mins before the test measured after 120 mins relative to control; type: functional; settings: route intraperitoneal; summary of the method: as §5
Mus musculus [20] = test: Decrease in body temperature in Swiss Albino mouse at 5 mg/kg, ip administered 30 mins before the test measured after 30 mins relative to control; type: functional; settings: route intraperitoneal; summary of the method: as §5
Mus musculus [21] = test: Decrease in body temperature in Swiss Albino mouse at 5 mg/kg, ip administered 30 mins before the test measured after 60 mins relative to control; type: functional; settings: route intraperitoneal; summary of the method: as §5
Mus musculus [22] = test: Decrease in body temperature in Swiss Albino mouse at 5 mg/kg, ip administered 30 mins before the test measured after 90 mins relative to control; type: functional; settings: route intraperitoneal; summary of the method: as §5
Mus musculus [23] = test: Decrease in body temperature in Swiss Albino mouse at 5 mg/kg, ip administered 30 mins before the test measured after 120 mins relative to control; type: functional; settings: route intraperitoneal; summary of the method: as §5
Mus musculus [24] = test: Effect on compound induced hypothermia in Swiss Albino mouse at 2.5 mg/kg, ip in presence of 0.1 mg/kg WAY 100635 after 30 mins relative to control; type: functional; summary of the method: as §3
Mus musculus [25] = test: Antidepressant activity in Swiss Albino mouse assessed as immobility time during final 4 mins of 6 mins session at 2.5 mg/kg, ip administered 30 mins before the test in forced-swimming test; type: functional; settings: route intraperitoneal; summary of the method: as §1
Mus musculus [26] = test: Antidepressant activity in Swiss Albino mouse assessed as immobility time during final 4 mins of 6 mins session at 5 mg/kg, ip administered 30 mins before the test in forced-swimming test; type: functional; settings: route intraperitoneal; summary of the method: as §1
Mus musculus [27] = test: Locomotor activity in Swiss Albino mouse assessed as number of crossings in 6 mins at 5 mg/kg, ip administered 30 mins before the test; type: functional; settings: route intraperitoneal; summary of the method: as §2
Mus musculus [28] = test: Locomotor activity in Swiss Albino mouse assessed as number of crossings in 30 mins at 5 mg/kg, ip administered 30 mins before the test; type: functional; settings: route intraperitoneal; summary of the method: as §2
Mus musculus [29] = test: Locomotor activity in Swiss Albino mouse assessed as number of crossings in 30 mins at 20 mg/kg, ip administered 30 mins before the test; type: functional; settings: route intraperitoneal; summary of the method: as §2

Sequence of 5-hydroxytryptamine receptor 7 (P32305 whole entry): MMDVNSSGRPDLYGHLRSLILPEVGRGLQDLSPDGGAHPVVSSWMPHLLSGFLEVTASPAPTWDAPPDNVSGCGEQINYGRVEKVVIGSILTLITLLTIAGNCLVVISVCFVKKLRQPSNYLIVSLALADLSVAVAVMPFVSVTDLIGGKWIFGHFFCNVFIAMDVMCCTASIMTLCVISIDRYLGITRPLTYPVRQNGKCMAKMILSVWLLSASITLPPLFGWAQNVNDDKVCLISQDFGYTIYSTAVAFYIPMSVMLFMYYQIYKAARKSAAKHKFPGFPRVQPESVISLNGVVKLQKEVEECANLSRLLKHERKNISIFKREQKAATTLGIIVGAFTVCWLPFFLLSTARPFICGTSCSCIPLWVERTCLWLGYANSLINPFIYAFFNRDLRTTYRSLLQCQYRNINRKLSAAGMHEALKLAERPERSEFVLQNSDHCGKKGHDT
Sequence of 5-hydroxytryptamine receptor 2A (P14842 whole entry): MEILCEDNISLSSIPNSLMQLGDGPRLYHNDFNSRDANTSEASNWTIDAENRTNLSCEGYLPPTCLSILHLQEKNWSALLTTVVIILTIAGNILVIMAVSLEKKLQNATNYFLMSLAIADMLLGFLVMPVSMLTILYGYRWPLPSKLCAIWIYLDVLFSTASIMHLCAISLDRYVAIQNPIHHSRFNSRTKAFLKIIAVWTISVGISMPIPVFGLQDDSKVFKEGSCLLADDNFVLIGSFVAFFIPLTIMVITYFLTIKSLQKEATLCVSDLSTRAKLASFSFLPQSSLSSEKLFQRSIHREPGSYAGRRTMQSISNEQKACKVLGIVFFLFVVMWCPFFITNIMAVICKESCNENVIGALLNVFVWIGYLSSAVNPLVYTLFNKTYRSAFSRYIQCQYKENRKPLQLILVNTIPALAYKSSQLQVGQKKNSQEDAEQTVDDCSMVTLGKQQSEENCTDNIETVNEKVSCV

Compound: CCOc1nc2c(c(=O)n(C)c(=O)n2C)n1CCCCN1CCN(c2ccccc2)CC1
pKi [1]: 7.17
pKi [2]: 6.88
pKi [3]: 6.71

Compound: CCOc1nc2c(c(=O)n(C)c(=O)n2C)n1CCCN1CCN(c2cccc(Cl)c2)CC1
pKi [1]: 6.72
pKi [2]: 7.64
pKi [3]: 6.89

Compound: CN(C)CCCN1c2ccccc2CCc2ccccc21 [IMIPRAMINE]
Activity (Mus musculus [4]): 149.1 s
Activity (Mus musculus [5]): 107.8 s
Activity (Mus musculus [6]): 76.4 s
Activity (Mus musculus [7]): 338
Activity (Mus musculus [8]): 314.9
Activity (Mus musculus [9]): 300.9
Activity (Mus musculus [10]): 877
Activity (Mus musculus [11]): 602.3

Compound: CCOc1nc2c(c(=O)n(C)c(=O)n2C)n1CCCCN1CCN(c2ccccc2OC)CC1.Cl
Activity (Mus musculus [12]): -0.3 °C
Activity (Mus musculus [13]): 4.1
Activity (Mus musculus [14]): 5.8
Activity (Mus musculus [15]): 3.8
pKi [1]: 7.96
pKi [2]: 6.60
pKi [3]: 7.27
Activity (Mus musculus [16]): -1.5 °C
Activity (Mus musculus [17]): -1 °C
Activity (Mus musculus [18]): -0.9 °C
Activity (Mus musculus [19]): -0.7 °C
Activity (Mus musculus [20]): -2.5 °C
Activity (Mus musculus [21]): -1.9 °C
Activity (Mus musculus [22]): -1.5 °C
Activity (Mus musculus [23]): -1.3 °C
Activity (Mus musculus [24]): -0.5 °C
Activity (Mus musculus [25]): 154.4 s
Activity (Mus musculus [26]): 126.9 s
Activity (Mus musculus [4]): 122.6 s
Activity (Mus musculus [5]): 178.2 s
Activity (Mus musculus [27]): 125.5
Activity (Mus musculus [7]): 56.2
Activity (Mus musculus [8]): 11.1
Activity (Mus musculus [28]): 325
Activity (Mus musculus [10]): 193.4
Activity (Mus musculus [29]): 19.5

Compound: CCOc1nc2c(c(=O)n(C)c(=O)n2C)n1CCCCN1CCN(c2cccc(Cl)c2)CC1
pKi [1]: 7.92
pKi [2]: 7.82
pKi [3]: 7.29

Further lines, results first:

pKi [1]: 7.08
pKi [2]: 6.01
pKi [3]: 6.39
Compound: CCOc1nc2c(c(=O)n(C)c(=O)n2C)n1CCCN1CCN(c2ccccc2OC)CC1

pKi [1]: 6.50
pKi [2]: 6.27
pKi [3]: 6.48
Compound: CCCOc1nc2c(c(=O)n(C)c(=O)n2C)n1CCCN1CCN(c2ccccc2OC)CC1

pKi [1]: 6.00
pKi [2]: 5.58
pKi [3]: 5.36
Compound: CCCOc1nc2c(c(=O)n(C)c(=O)n2C)n1CCCN1CCc2ccccc2C1

pKi [1]: 5.89
pKi [2]: 6.75
pKi [3]: 6.32
Compound: CCOc1nc2c(c(=O)n(C)c(=O)n2C)n1CCCN1CCN(c2ccccc2)CC1

pKi [1]: 5.97
pKi [2]: 6.23
pKi [3]: 5.24
Compound: CCOc1nc2c(c(=O)n(C)c(=O)n2C)n1CCCN1CCc2ccccc2C1

pKi [1]: 6.48
pKi [2]: 6.04
pKi [3]: 7.24
Compound: CCCOc1nc2c(c(=O)n(C)c(=O)n2C)n1CCCCN1CCc2ccccc2C1
